LMPTP block = LMPTP (human) inhibition; recombinant LMPTP-A, OMFP fluorogenic substrate, fluorescence intensity; hit rate 0.22% among 360,000; P24666; inhibition, % at 20 µM;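 active = compounds that cut the enzyme signal by at least half of the control window in the single-dose screen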
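Material: LMPTP-A; amount: 0.625 nM enzyme; doses: single 20 µM dose; times: reaction 50 min, room temperature, dark; technique: fluorescence intensity of OMFP turnover product; benchmarks: no-enzyme and uninhibited controls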
DNMT1 inh = DNMT1 (human) enzyme inhibition; DNMT1 molecular beacon, Hinp1I cleavage, fluorescence; P26358; inhibition (reported as % activation of signal), % at 10 µM; hit rate 0.83% among 360,000; in the data active = inhibition above about 50%
STEP block = blocks human striatal-enriched tyrosine phosphatase. inhibition, % at 20 µM. hit rate 0.25% among 360,000. recombinant STEP, OMFP fluorogenic substrate, fluorescence. AID 588621. P54829;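 active = inhibition at 20 µM, scaled per plate between control wells, above about 37%, limit read from the data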
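System: isolated STEP enzyme; schedule: 20 min enzyme reaction at room temperature, protected from light; medium: Bis-Tris buffer pH 6.0, 2.5 mM DTT, 0.005% Tween 20; signal: fluorescence, 480/540 nm; dosing: single compound dose of 20 µM, 1% DMSO final; also added: OMFP substrate, 25 µM final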
Scp1 inh = blocks human Scp-1 phosphatase activity. AID 493091. Recombinant Scp1, phosphopeptide, malachite green phosphate absorbance. inhibition, % at 20 µM. hit rate 0.88% among 340,000;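 active = inhibition above about 50% at 20 µM, limit read from the data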
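Material – SCP-1 phosphatase catalytic domain, residues 76-261 · Buffer or medium – Acidic Tris acetate buffer with magnesium and detergent · Also added – Phospho 17-mer peptide substrate · Compound – single 20 µM dose, 1% DMSO · Times – 45 min room-temperature reaction, 5 min colour, 30 min stabiliser · Technique – Phosphate-binding colour reagent, absorbance read at 630 nm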
Rpn11 inh = inhibitors of human proteasome Rpn11; O00487; human 26S proteasome, Ub4-pepOG fluorescence polarization; 20S core pre-blocked with epoxomicin; inhibition, % at 20 µM; hit rate 0.59% among 360,000; AID 588493;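 active = inhibition at 20 µM, scaled to each plate's controls, above about 33%, limit read from the data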
DNMT1 interf DR = counter-screen for DNMT1 inhibitors: spectral interference, dose response; shares compounds with DNMT1 inh; molecular beacon fluorescence; IC50, µM; 200 tested, under 10 active; call rule not given here
DNMT1 confirm = DNMT1 inhibition confirmation, single concentration | hit rate 8% among 2,300 | inhibition, % at 10 µM | DNMT1 molecular beacon HinP1I cleavage, fluorescence | shares compounds with DNMT1 inh;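 active = average inhibition of at least 30% in the single-concentration confirmation test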
Beacon interf = shows spectral interference in the DNMT1 beacon assay. shares compounds with DNMT1 inh. hit rate 1% among 2,300. DNMT1 molecular beacon spectral interference counterscreen, fluorescence 485/520. AID 602387. activation (fluorescence interference), % at 10 µM;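 active = activation of at least 30% at 10 µM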;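 also: DNMT1 catalytic domain with a HinP1I cleavage step and a FAM/dabcyl DNA beacon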
Rpn11 confirm = confirmation of human proteasome Rpn11 inhibitors | purified human 26S proteasome, Ub4-pepOG fluorescence polarization; proteasome pretreated with epoxomicin | shares compounds with Rpn11 inh | inhibition, % at 20 µM | AID 602318 | hit rate 29% among 1,900
MMP-2 counter = blocks human MMP-2, flagging nonselective RPN11 hits; hit rate 4% among 1,900; AID 602330; recombinant MMP-2, FRET peptide cleavage fluorescence; inhibition, % at 20 µM; shares compounds with Rpn11 inh;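 also: human MMP-2 activated beforehand with APMA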
Thrombin FP = blocks bovine thrombin, flagging nonselective RPN11 hits; shares compounds with Rpn11 inh; bovine thrombin cleavage of Ub4-pepOG, fluorescence polarization; inhibition, % at 20 µM; hit rate 13% among 1,900; AID 602333;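 active = mean inhibition at least 40% at 20 µM, or signal 3 deviations below plate average, so some actives read negative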
Target sequence (P00735 whole entry, looked up): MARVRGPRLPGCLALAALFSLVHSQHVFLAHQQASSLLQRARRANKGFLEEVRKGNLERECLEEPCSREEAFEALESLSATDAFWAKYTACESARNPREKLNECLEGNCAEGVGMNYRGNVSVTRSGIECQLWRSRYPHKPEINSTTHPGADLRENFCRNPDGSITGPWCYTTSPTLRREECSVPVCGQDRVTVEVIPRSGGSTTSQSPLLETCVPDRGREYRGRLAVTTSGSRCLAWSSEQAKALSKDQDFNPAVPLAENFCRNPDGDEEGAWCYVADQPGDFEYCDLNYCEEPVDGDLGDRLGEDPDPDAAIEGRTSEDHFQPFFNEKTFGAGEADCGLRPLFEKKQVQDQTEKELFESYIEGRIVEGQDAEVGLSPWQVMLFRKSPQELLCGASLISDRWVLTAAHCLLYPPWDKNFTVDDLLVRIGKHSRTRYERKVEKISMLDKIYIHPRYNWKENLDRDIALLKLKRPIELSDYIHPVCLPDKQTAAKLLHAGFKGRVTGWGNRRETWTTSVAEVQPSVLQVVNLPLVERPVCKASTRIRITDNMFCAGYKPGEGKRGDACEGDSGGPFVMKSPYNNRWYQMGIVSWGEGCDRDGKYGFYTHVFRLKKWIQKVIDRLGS
Each line names hits and unclear results; the compound was inactive in the other large screens (follow-up assays come after a bar, where shown); ! = not active in a repeat. Only some compounds are listed: those with a hit (about 2% of all), similar ones and a draw of the others. Rule as the data show it, unless noted: active = inhibition above about 40%; inactive = the rest.

CCOC(=O)c1c(-n2c(C)cc(C=C3C(=O)NC(=O)NC3=O)c2C)sc2c1CCCC2	none
O=c1[nH]c(=S)n(C2CC2)c(O)c1/C=N/Nc1ccccc1	none
O=c1[nH]c(=O)n(CCc2ccc(F)cc2)c(O)c1C=NCc1ccc2c(c1)OCO2	LMPTP block 50.2, DNMT1 inh 77.9, Rpn11 inh 90.3 | DNMT1 confirm inactive | Beacon interf inactive | Rpn11 confirm inactive | MMP-2 counter inactive | Thrombin FP inactive
O=c1[nH]c(=O)n(-c2cccc(Cl)c2)c(O)c1/C=N/c1ccccn1	none
O=C(N/N=C/c1c(O)n(CCc2ccccc2)c(=O)[nH]c1=O)c1ccccc1	Rpn11 inh 44.7 | Rpn11 confirm inactive | MMP-2 counter inactive | Thrombin FP inactive
COc1ccc(CCn2c(O)c(C=NCc3ccc4c(c3)OCO4)c(=O)[nH]c2=O)cc1OC	none
COc1cc(OC)c(C=O)c(OC(=O)N(C)C)c1	none
CCc1ccccc1N1C(=O)CC(=O)NC1=O	Rpn11 inh 28.4 | Rpn11 confirm inactive | MMP-2 counter inactive | Thrombin FP inactive
O=c1[nH]c(=O)n(CC2CCCO2)c(O)c1/C=C1\C=Nc2ccccc21 (stereo not given)	Rpn11 inh 47.5! | Rpn11 confirm inactive | MMP-2 counter inactive | Thrombin FP inactive
COc1ccc(-n2c(O)c(/C=C3\C=Nc4ccc(Br)cc43)c(=O)[nH]c2=O)cc1	Rpn11 inh 65.1 | Rpn11 confirm inactive | MMP-2 counter inactive | Thrombin FP inactive
CC(C)c1ccc(-n2c(O)c(/C=N/NC(=O)c3ccccc3O)c(=O)[nH]c2=S)cc1	Rpn11 inh 48.4 | Rpn11 confirm 53.1 | MMP-2 counter inactive | Thrombin FP inactive
Clc1ccc(OCC#CCN2CCCC2)cc1	none
CCCCN1C(=O)/C(=C/C=C/c2ccco2)C(=O)NC1=S	DNMT1 inh 107.3, Scp1 inh 73.8, Rpn11 inh 145.8 | DNMT1 interf DR inactive | DNMT1 confirm inactive | Beacon interf inactive | Rpn11 confirm 155.0 | MMP-2 counter 46.6 | Thrombin FP 142.8
CC1SC2(CN3CCC2CC3)NC1=O (stereo not given)	none
C=CCN1C(=O)NC(=O)/C(=C/c2ccc(N(C)C)c(Br)c2)C1=O	none
CCOC(=O)C1(CCOc2ccccc2)CCN(Cc2ccc(C)s2)CC1	none
Cc1cccc(-n2c(O)c(/C=C3/C(c4ccccc4)=Nc4ccccc43)c(=O)[nH]c2=O)c1	none
COc1ccc(-n2c(O)c(/C=C3\C=Nc4ccc(Br)cc43)c(=O)[nH]c2=O)c(OC)c1	none
N[C@@H](Cc1ccccc1)C(=O)N1C[C@H]2C[C@@H](C1)c1cccc(=O)n1C2	none
COc1ccc(CN2Cc3cc(-c4cccc(F)c4)ccc3-n3nncc3C2)cc1	none (no result: Scp1 inh)
O=c1[nH]c(=S)n(Cc2ccc(F)cc2)c(O)c1C=NCc1ccc2c(c1)OCO2	Rpn11 inh 31.5 | Rpn11 confirm inactive | MMP-2 counter inactive | Thrombin FP inactive
COc1ccc2c3c([nH]c2c1)C(C)NCC3 (stereo not given)	Rpn11 inh 77.7 | Rpn11 confirm 57.9 | MMP-2 counter inactive | Thrombin FP 48.0
COc1ccc(CCn2c(O)c(C=Nc3ccc(NC(C)=O)cc3)c(=O)[nH]c2=O)cc1OC	Rpn11 inh 46.1 | Rpn11 confirm inactive | MMP-2 counter inactive | Thrombin FP inactive
Cc1ccccc1-n1c(O)c(/C=C2/C(c3ccccc3)=Nc3ccccc32)c(=O)[nH]c1=O	Rpn11 inh 41.2 | Rpn11 confirm inactive | MMP-2 counter inactive | Thrombin FP inactive
CC(=O)Nc1ccc(S(=O)(=O)N2Cc3cnnn3-c3ccccc3C2C#N)cc1 (stereo not given)	none
CCOC(=O)C1=C(N)OC2=C(C(=O)CCC2)[C@]12C(=O)N(CC(N)=O)c1ccccc12	none
O=C(N/N=C/c1c(O)n(C2CCCCC2)c(=S)[nH]c1=O)c1ccccc1O	Rpn11 inh 49.4 | Rpn11 confirm 52.9 | MMP-2 counter inactive | Thrombin FP inactive
CN(C(=O)Cc1ccc(Cl)c(Cl)c1)C(CN1CCCC1)c1cccc(OCC(=O)O)c1 (stereo not given)	none
O=C1c2ccccc2-c2cc3ccccc3cc21	none
O=C1C=C(N2CC2)c2ccccc2C1=O	DNMT1 inh 120.6 (no result: Scp1 inh) | DNMT1 interf DR inactive | DNMT1 confirm 88.4 | Beacon interf inactive
O=c1[nH]c(=O)n(Cc2ccccc2)c(O)c1/C=C1\C=Nc2ccccc21	none (not shown: Rpn11 inh)
O=C(N/N=C/c1c(O)n(C2CCCCC2)c(=S)[nH]c1=O)c1ccccc1	Rpn11 inh 46.0 | Rpn11 confirm 49.5 | MMP-2 counter inactive | Thrombin FP inactive
CNC(=O)Oc1cccc(-c2cn3cc(OC(=O)NC)ccc3n2)c1	none
Cc1ccc(N2C(=O)NC(=O)/C(=C/c3ccoc3)C2=O)cc1	LMPTP block 55.6, DNMT1 inh 93.2, STEP block 94.7, Scp1 inh 83.8, Rpn11 inh 150.3 | DNMT1 interf DR inactive | DNMT1 confirm 63.9 | Beacon interf inactive | Rpn11 confirm 144.3 | MMP-2 counter inactive | Thrombin FP inactive
CCCCn1c(O)c(/C=N/NC(=O)c2ccncc2)c(=O)[nH]c1=O	none
CNC(=O)Oc1ccc2c(c1)C(=O)c1ccccc1CO2	Rpn11 inh 100.3 | Rpn11 confirm inactive | MMP-2 counter inactive | Thrombin FP inactive
Cc1cccc(N2C(=O)NC(=O)/C(=C\c3cc(C)n(-c4sc5c(c4C#N)CCCC5)c3C)C2=O)c1C	DNMT1 inh 71.2 | DNMT1 confirm inactive | Beacon interf inactive
Cc1cc(OCC(=O)NCc2ccc(S(N)(=O)=O)cc2)c2c3c(c(=O)oc2c1)CCC3	none
CC(C)c1ccc(N2C(=O)CC(=O)NC2=O)cc1	Rpn11 inh 36.6 | Rpn11 confirm inactive | MMP-2 counter inactive | Thrombin FP inactive
c1ccc2c3c([nH]c2c1)C1(CCNCC1)NCC3	none
O=c1[nH]c(=S)n(Cc2ccc(F)cc2)c(O)c1/C=N/N1CCCCCC1	Rpn11 inh 57.2 | Rpn11 confirm inactive | MMP-2 counter inactive | Thrombin FP inactive

Screening data from PubChem.
